Source: ChEMBL document CHEMBL3792365, “Dioxol and dihydrodioxin analogs of 2- and 3-phenylacetonitriles as potent anti-cancer agents with nanomolar activity against a variety of human cancer cells” (2016)

Experiments:
Type in all cases: functional
[1] = Growth inhibition of human HCT116 cells after 48 hrs by sulforhodamine B assay; conditions: HCT-116, 48 h
How it was run: (§1)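 Five-dose testing against a 60-line human tumor cell panel. GI50 is the drug concentration giving a 50% reduction in net protein increase relative to untreated control cells.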

[2] = Growth inhibition of human OVCAR3 cells at 10 uM after 48 hrs by sulforhodamine B assay; conditions: OVCAR-3, 48 h, values are per cent of control
MCF7 = experiment: Growth inhibition of human MCF7 cells at 10 uM after 48 hrs by sulforhodamine B assay; conditions: MCF7, 48 h, values are per cent of control
786-0 = experiment: Growth inhibition of human 786-0 cells at 10 uM after 48 hrs by sulforhodamine B assay; conditions: 786-0, 48 h, values are per cent of control
SK-MEL-5 [3] = experiment: Growth inhibition of human SK-MEL-5 cells at 10 uM after 48 hrs by sulforhodamine B assay; conditions: SK-MEL-5, 48 h, values are per cent of control
SK-MEL-5 [4] = experiment: Growth inhibition of human SK-MEL-5 cells after 48 hrs by sulforhodamine B assay; conditions: SK-MEL-5, 48 h
How it was run: (§2)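 Five-dose concentration series run across a panel of 60 human tumour cell lines. GI50 is taken as the drug concentration giving a 50% reduction in net protein increase relative to untreated control cells.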

[5] = Growth inhibition of human IGROV1 cells after 48 hrs by sulforhodamine B assay; conditions: IGROV-1, 48 h; how it was run: as §1
[6] = Growth inhibition of human NCI-ADR-RES cells at 10 uM after 48 hrs by sulforhodamine B assay; conditions: values are per cent of control
MDA-MB-231 = experiment: Growth inhibition of human MDA-MB-231 cells after 48 hrs by sulforhodamine B assay; conditions: MDA-MB-231, 48 h; how it was run: as §1
[7] = Growth inhibition of human SF295 cells after 48 hrs by sulforhodamine B assay; conditions: SF-295, 48 h; how it was run: as §2
U-251 = experiment: Growth inhibition of human U251 cells after 48 hrs by sulforhodamine B assay; conditions: U-251, 48 h; how it was run: as §2
[8] = Growth inhibition of human UACC257 cells at 10 uM after 48 hrs by sulforhodamine B assay; conditions: UACC-257, 48 h, values are per cent of control
[9] = Growth inhibition of human SF539 cells after 48 hrs by sulforhodamine B assay; conditions: SF-539, 48 h; how it was run: as §2
[10] = Growth inhibition of human HL-60(TB) cells after 48 hrs by sulforhodamine B assay; conditions: HL-60, 48 h
How it was run: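 Five-dose study across the 60-cell human tumour panel. GI50 is the drug concentration giving a 50% reduction in net protein increase relative to control cells.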

[11] = Growth inhibition of human RXF393 cells at 10 uM after 48 hrs by sulforhodamine B assay; conditions: RXF 393, 48 h, values are per cent of control
NCI-H522 = experiment: Growth inhibition of human NCI-H522 cells after 48 hrs by sulforhodamine B assay; conditions: NCI-H522, 48 h; how it was run: as §2
MDA-MB-435 = experiment: Growth inhibition of human MDA-MB-435 cells after 48 hrs by sulforhodamine B assay; conditions: MDA-MB-435, 48 h; how it was run: as §1
[12] = Growth inhibition of human UACC62 cells after 48 hrs by sulforhodamine B assay; conditions: UACC-62, 48 h
How it was run: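 Five-dose testing across the 60-line human tumour cell panel. GI50 is the drug concentration that gives a 50% reduction in net protein increase relative to control cells.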

[13] = Growth inhibition of human OVCAR3 cells after 48 hrs by sulforhodamine B assay; conditions: OVCAR-3, 48 h; how it was run: as §2
SK-MEL-28 = experiment: Growth inhibition of human SK-MEL-28 cells after 48 hrs by sulforhodamine B assay; conditions: SK-MEL-28, 48 h; how it was run: as §2
[14] = Growth inhibition of human SNB75 cells after 48 hrs by sulforhodamine B assay; conditions: SNB-75, 48 h; how it was run: as §2
[15] = Growth inhibition of human OVCAR8 cells at 10 uM after 48 hrs by sulforhodamine B assay; conditions: OVCAR-8, 48 h, values are per cent of control
[16] = Growth inhibition of human RPMI8226 cells at 10 uM after 48 hrs by sulforhodamine B assay; conditions: RPMI-8226, 48 h, values are per cent of control
[17] = Growth inhibition of human PC3 cells after 48 hrs by sulforhodamine B assay; conditions: PC-3, 48 h; how it was run: as §2
[18] = Growth inhibition of human NCI-ADR-RES cells after 48 hrs by sulforhodamine B assay; how it was run: as §2
[19] = Growth inhibition of human HCC2998 cells after 48 hrs by sulforhodamine B assay; conditions: HCC 2998, 48 h; how it was run: as §1
[20] = Growth inhibition of human PC3 cells at 10 uM after 48 hrs by sulforhodamine B assay; conditions: PC-3, 48 h, values are per cent of control
ACHN = experiment: Growth inhibition of human ACHN cells at 10 uM after 48 hrs by sulforhodamine B assay; conditions: values are per cent of control
[21] = Growth inhibition of human SKOV3 cells after 48 hrs by sulforhodamine B assay; conditions: SK-OV-3, 48 h; how it was run: as §2
CCRF-CEM [22] = experiment: Growth inhibition of human CCRF-CEM cells at 10 uM after 48 hrs by sulforhodamine B assay; conditions: values are per cent of control
SK-MEL-2 = experiment: Growth inhibition of human SK-MEL-2 cells after 48 hrs by sulforhodamine B assay; conditions: SK-MEL-2, 48 h; how it was run: as §2
Malme-3M = experiment: Growth inhibition of human MALME-3M cells at 10 uM after 48 hrs by sulforhodamine B assay; conditions: values are per cent of control
M14 = experiment: Growth inhibition of human M14 cells after 48 hrs by sulforhodamine B assay; conditions: M14, 48 h; how it was run: as §1
SR = experiment: Growth inhibition of human SR cells at 10 uM after 48 hrs by sulforhodamine B assay; conditions: values are per cent of control
CCRF-CEM [23] = experiment: Growth inhibition of human CCRF-CEM cells after 48 hrs by sulforhodamine B assay; how it was run: as §1
[24] = Growth inhibition of human HOP92 cells after 48 hrs by sulforhodamine B assay; conditions: HOP-92, 48 h; how it was run: as §1
[25] = Growth inhibition of human SKOV3 cells at 10 uM after 48 hrs by sulforhodamine B assay; conditions: SK-OV-3, 48 h, values are per cent of control
[26] = Growth inhibition of human HCT15 cells at 10 uM after 48 hrs by sulforhodamine B assay; conditions: HCT-15, 48 h, values are per cent of control
A549 = experiment: Growth inhibition of human A549/ATCC cells after 48 hrs by sulforhodamine B assay; conditions: A549, 48 h; how it was run: as §1
[27] = Growth inhibition of human COLO205 cells after 48 hrs by sulforhodamine B assay; conditions: COLO 205, 48 h; how it was run: as §1

Compound: N#C/C(=C\c1cccc2ccccc12)c1ccc2c(c1)OCO2
- GI50 [1]: 3.72 µM
- growth, % of control at 10 µM [2]: 46.8%
- growth, % of control at 10 µM (MCF7): 26.1%
- growth, % of control at 10 µM (786-0): 77.1%
- growth, % of control at 10 µM (SK-MEL-5 [3]): 66.2%
- GI50 (SK-MEL-5 [4]): 3.2 µM
- GI50 [5]: 5.95 µM
- growth, % of control at 10 µM [6]: 36.5%
- GI50 (MDA-MB-231): 5.11 µM
- GI50 [7]: 2.96 µM
- GI50 (U-251): 3.85 µM
- growth, % of control at 10 µM [8]: 103%
- GI50 [9]: 2.71 µM
- GI50 [10]: 3.5 µM
- growth, % of control at 10 µM [11]: 64.3%
- GI50 (NCI-H522): 2.89 µM
- GI50 (MDA-MB-435): 0.43 µM
- GI50 [12]: 2.63 µM
- GI50 [13]: 4.18 µM
- GI50 (SK-MEL-28): 5.84 µM
- GI50 [14]: 2.45 µM
- growth, % of control at 10 µM [15]: 99%
- growth, % of control at 10 µM [16]: 77%
- GI50 [17]: 5.52 µM
- GI50 [18]: 2.52 µM
- GI50 [19]: 11 µM
- growth, % of control at 10 µM [20]: 80.1%
- growth, % of control at 10 µM (ACHN): 79.3%
- GI50 [21]: 3.58 µM
- growth, % of control at 10 µM (CCRF-CEM [22]): 52.3%
- GI50 (SK-MEL-2): 3.18 µM
- growth, % of control at 10 µM (Malme-3M): 73.3%
- GI50 (M14): 3.13 µM
- growth, % of control at 10 µM (SR): 23.8%
- GI50 (CCRF-CEM [23]): 3.65 µM
- GI50 [24]: 4.55 µM
- growth, % of control at 10 µM [25]: 61.9%
- growth, % of control at 10 µM [26]: 40.6%
- GI50 (A549): 5 µM
- GI50 [27]: 2.58 µM
